{"source": "ChEMBL document CHEMBL1240314", "about": "“Small-molecule inhibitor of p53 binding to mitochondria protects mice from gamma radiation” (2006)", "key": {"[1]": {"target": "Cellular tumor antigen p53 (Homo sapiens) (UniProt P04637)", "sequence (P04637 whole entry, looked up)": "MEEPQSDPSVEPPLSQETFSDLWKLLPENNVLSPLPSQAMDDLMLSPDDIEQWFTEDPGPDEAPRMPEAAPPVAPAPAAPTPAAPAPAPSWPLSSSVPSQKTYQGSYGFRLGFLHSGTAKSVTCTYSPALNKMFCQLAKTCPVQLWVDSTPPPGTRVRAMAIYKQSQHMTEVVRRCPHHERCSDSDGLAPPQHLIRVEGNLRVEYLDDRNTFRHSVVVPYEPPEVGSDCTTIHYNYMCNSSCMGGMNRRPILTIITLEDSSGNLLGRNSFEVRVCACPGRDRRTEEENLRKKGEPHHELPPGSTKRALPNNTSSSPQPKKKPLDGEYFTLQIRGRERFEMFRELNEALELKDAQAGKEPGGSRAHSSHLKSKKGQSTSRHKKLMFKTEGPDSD", "experiment": "Inhibition of p53-dependent transactivation of p21 in gamma-stimulated human ConA cells", "assay_type": "cell-based", "how_it_was_run": "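ConA cells given 10 µM test agent and 10 Gy gamma irradiation. Protein extracts taken 6 h post-irradiation and p21 detected by immunoblotting.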"}, "[2]": {"target": "Cellular tumor antigen p53 (Homo sapiens) (UniProt P04637)", "experiment": "Inhibition of p53-mediated transactivation in human MCF7 cells in presence of 0.5 ug/ml of doxorubicin after 24 hrs by beta-galactosidase reporter gene assay", "assay_type": "cell-based", "how_it_was_run": "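MCF7 cells with a p53-responsive lacZ reporter treated with Dox 0.5 mg ml–1 (so in the source) plus a range of compound concentrations; β-galactosidase measured colorimetrically in cell extracts after 24 h; means ± s.d., n = 3.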"}, "[3]": {"target": "Cellular tumor antigen p53 (Homo sapiens) (UniProt P04637)", "experiment": "Inhibition of p53-mediated transactivation in human MCF7 cells in presence of 50 ug/ml of 5-fluorouracil after 24 hrs by beta-galactosidase reporter gene assay", "assay_type": "cell-based", "how_it_was_run": "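MCF7 cells carrying a lacZ reporter under a p53-responsive promoter, treated with 5-FU 50 µg ml–1 across a range of test-agent concentrations. β-galactosidase measured colorimetrically in cell extracts after 24 h drug incubation. Means ± s.d., n = 3.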"}, "HeLa [4]": {"system": "HeLa", "experiment": "Antiapoptotic activity against staurosporine-induced cell death in human HeLa cells assessed as caspase 7 activity at 10 uM after 24 hrs", "assay_type": "functional, cell-based"}, "NCI-H1299 [5]": {"system": "NCI-H1299", "experiment": "Antiapoptotic activity against staurosporine-induced cell death in human H1299 cells assessed as caspase 7 activity at 10 uM after 24 hrs", "assay_type": "functional, cell-based"}, "HeLa [6]": {"system": "HeLa", "experiment": "Antiapoptotic activity against staurosporine-induced cell death in human HeLa cells assessed as caspase 3 activity at 10 uM after 24 hrs", "assay_type": "functional, cell-based"}, "NCI-H1299 [7]": {"system": "NCI-H1299", "experiment": "Antiapoptotic activity against staurosporine-induced cell death in human H1299 cells assessed as caspase 3 activity at 10 uM after 24 hrs", "assay_type": "functional, cell-based"}}, "note": "Active and inactive are the calls of the source. The rule behind the calls is not given here."}
{"smiles": "Cc1ccc(C(=O)Cn2c3c(sc2=N)CCCC3)cc1", "values": [{"measurement": "inhibition", "setting": "[1]", "result": "Active"}]}
{"smiles": "COc1cccc2c1C(=O)c1c(O)c3c(c(O)c1C2=O)C[C@@](O)(C(=O)CO)C[C@@H]3O[C@H]1C[C@H](N)[C@H](O)[C@H](C)O1", "values": [{"measurement": "inhibition", "setting": "[2]", "result": "inactive"}]}
{"smiles": "O=c1[nH]cc(F)c(=O)[nH]1", "values": [{"measurement": "inhibition", "setting": "[3]", "result": "inactive"}]}
{"smiles": "CN[C@@H]1C[C@H]2O[C@@](C)([C@@H]1OC)n1c3ccccc3c3c4c(c5c6ccccc6n2c5c31)C(=O)NC4", "values": [{"measurement": "Activity", "setting": "HeLa [4]", "result": "inactive"}, {"measurement": "Activity", "setting": "NCI-H1299 [5]", "result": "inactive"}, {"measurement": "Activity", "setting": "HeLa [6]", "result": "inactive"}, {"measurement": "Activity", "setting": "NCI-H1299 [7]", "result": "inactive"}]}
